Experimental data of several laboratories.
Each line is one published result; the experiments were not run side by side. pIC50: −log10 of the molar value.
KCNH2: Voltage-gated inwardly rectifying potassium channel KCNH2 (KCNH2, Homo sapiens, UniProt Q12809)
ABCB11: Bile salt export pump (ABCB11, Homo sapiens, UniProt O95342)

CN1C[C@H](COc2nccc3c(NCc4ccco4)cc(Cl)nc23)OC1=O — inhibition (KCNH2; ion current, inhibitor; HEK293; 1 µM): 8.8%
O=C(COc1ccc(Cl)cc1)NC12CC(c3nnc([C@H]4C[C@@H](OC(F)(F)F)C4)o3)(C1)C2 — Tmax (human, plasma; oral, 45 mg, multiple doses, once daily, steady state, healthy volunteers): 4.03 h
COc1cccc(OC)c1-c1cc(C(=O)NC2(C(=O)O)C3CC4CC(C3)CC2C4)nn1-c1ccc(C(=O)N(C)CCCN(C)CCCN(C)C(=O)CN2CCN(CC(=O)[O-])CCN(CC(=O)[O-])CCN(CC(=O)[O-])CC2)cc1C(C)C.[177Lu+3] (stereo not shown) — tracer uptake (HT-29; bone; 4 h, tumour-bearing): 1.8 %ID/g
COc1ccc2c(c1)CN(C(=O)CCN1CCC(Cc3ccccc3)CC1)CC[S@@+]2[O-] — Tmax (male human, plasma; intravenous, 0.4 mg/kg, healthy volunteers): 0 h
CC(C)n1cc(C#N)c2cc(-n3cc(C(=O)O)cn3)ccc21 — Tmax (human, plasma; oral, 100 mg, single dose, fasted, healthy volunteers): 2.99 h
NC/C(=C\F)COc1cccc(Cn2c(=S)[nH]c(=O)c3[nH]cnc32)c1 — inhibition (ABCB11; transporter uptake, inhibitor, radiometric; 30 µM): < 50%
Cn1c(=O)c2[nH]cnc2n(C)c1=O — MRT(0-inf) (male Sprague-Dawley rat, plasma; intravenous, 11.25 mg/kg): 6.51 h
C[C@H]1Oc2cc(cnc2N)-c2c(nn(C)c2C#N)CN(C)C(=O)c2ccc(F)cc21 — MRT(0-inf) (Sprague-Dawley rat, plasma; intravenous, 1 mg/kg, single dose): 4.96 h
CC(C)n1ncc2c(C(=O)NCC3(C)CNC3)cc(C3CC3)nc21 — viability (RD; cell growth or viability, neutral red; 0.33 µM): 98.1%
N[C@H]1C(O)O[C@H](CO)[C@@H](O)[C@@H]1O (stereo partly shown) — viability (Caco-2; cell growth or viability, CCK-8; 20 mM): 101%
CC(=O)N1CCC(C(=O)N2CCN3C(=O)c4cc(-c5ccccc5)ccc4NC(=O)C3C2)CC1 (stereo not shown) — inhibition (KCNH2; ion current, inhibitor, patch clamp; HEK293; 100 µM): 56.8%
COc1nc(-c2cccc(-c3ccccc3)c2C)ccc1CNCCNC(=O)CCCCCCCCCCC(=O)N1CCN(CCNC(=O)c2cc3c(=O)n4cccc(C)c4nc3n(CCc3cccs3)c2=N)CC1 — MRT(0-t) (male Sprague-Dawley rat, plasma; intraperitoneal, 4 mg/kg): 7.1 h
CCOC(=O)C1=C(CN2CCC[C@@H]2C(=O)Nc2ccc(B(O)O)cc2)NC(c2nccs2)=N[C@H]1c1ccc(F)cc1Br — inhibition (KCNH2; ion current, inhibitor, patch clamp; HEK293; 30 µM, pH 7.4): 83%
CCn1c(=O)c(-c2cc[nH]n2)cc2c(C)nc(N)nc21 — CC50 (RD; cell growth or viability, MTT): 6.53 µM
COc1cc(N)c(Cl)cc1C(=O)NC1CCN(CCCOc2ccc(F)cc2)CC1OC (stereo not shown) — inhibition (KCNH2; ion current, inhibitor, patch clamp; HEK293; 10 nM, pH 7.4): 39%
CC(C)NC(=O)COc1cccc(-c2nc(Nc3ccc4[nH]ncc4c3)c3ccccc3n2)c1 — pIC50 (ABCB11; transporter uptake, inhibitor, radiometric): < 6.00
